Data reported in BindingDB's records for doi:10.1016/j.ejmech.2008.02.028 (Institute of Chemical Technology, 2008).

Target: Glutathione hydrolase 1 proenzyme (Homo sapiens, UniProt P19440)
Assay: Inhibition of gamma-glutamyltranspeptidase by colorimetric assay
Procedure, shortened: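 Colorimetric read-out at 405 nm by a standard procedure. IC50 is the […] giving 50% inhibition of enzyme activity. Values are the average of three independent experiments (n = 3).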

Sequence of Glutathione hydrolase 1 proenzyme (P19440 1-380 limits assumed): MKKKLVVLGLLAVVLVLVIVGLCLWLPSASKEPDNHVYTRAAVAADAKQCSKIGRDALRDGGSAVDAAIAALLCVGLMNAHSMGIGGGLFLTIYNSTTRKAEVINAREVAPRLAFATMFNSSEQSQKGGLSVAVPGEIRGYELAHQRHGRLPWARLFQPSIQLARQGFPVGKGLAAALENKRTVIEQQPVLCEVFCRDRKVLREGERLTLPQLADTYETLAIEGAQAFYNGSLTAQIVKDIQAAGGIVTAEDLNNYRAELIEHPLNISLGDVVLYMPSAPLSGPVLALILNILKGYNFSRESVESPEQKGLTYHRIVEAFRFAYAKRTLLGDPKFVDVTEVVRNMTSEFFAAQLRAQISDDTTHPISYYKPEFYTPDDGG
Sequence of Glutathione hydrolase 1 proenzyme (P19440 381-569 limits assumed): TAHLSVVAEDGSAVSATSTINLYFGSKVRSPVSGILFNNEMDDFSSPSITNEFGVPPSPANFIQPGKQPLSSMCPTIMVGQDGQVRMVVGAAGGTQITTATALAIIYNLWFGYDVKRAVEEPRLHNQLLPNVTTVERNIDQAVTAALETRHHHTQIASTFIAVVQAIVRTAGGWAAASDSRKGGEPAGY

| SMILES | IC50 |
| --- | --- |
| CNC(=O)C1=C(C)C2Sc3ccccc3N=C2C(C(=O)NC)C1c1ccc2c(c1)OCO2 (configuration not stated) [2-(1,3-Benzodioxol-5-yl)-N,N',4-trimethyl-2,10-dihydro-1H-phenothiazine-1,3-dicarboxamide] | > 30 µM |
| CNC(=O)C1=C(C)C2Sc3ccccc3N=C2C(C(=O)NC)C1c1ccccc1OC (configuration not stated) [2-(2-Methoxyphenyl)-N,N',4-trimethyl-2,10-dihydro-1H-phenothiazine-1,3-dicarboxamide] | > 30 µM |
